Publication PMC2861555 (International journal of radiation biology, 2009)
Read-outs that look alike come from different tables or passages of the source. Marks after values point to notes of the source that are not given here.

Assays:
rats = details: ref Bergeron et al., cited from earlier work
[1] = assay type: in vivo, rat; details: for Bile/Urine (%): bile share of U excretion / Bile/Urine (%): urine share of U excretion / % Administered Dose Excreted: 24 h; for Reduction (%) of renal uranium vs control / reduction of bone actinide content vs control: 24 h post-metal; for % Administered Dose Excreted: bile + urine; for Renal Conc.: kidneys removed 24 h post-metal; for Kidney U Conc. / Liver U Conc. / Lung U Conc. / Spleen U Conc. / Bone (femur) U Conc.: tissue 24 h post-metal; for Bone (femur) U Conc.: bone + bone marrow; for reduction of bone actinide content vs control: femur
[2] = Multiple dose chelator administration in non-bile duct-cannulated; assay type: in vivo, rat; details: for % Administered Dose Excreted / Total U Excretion: urine + feces
Summary of the method: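 Intact rats got uranyl acetate 1 mg U kg−1 s.c. (left flank), then test compound or DTPA 300 µmol kg−1 s.c. (right flank) immediately and at 24-h intervals (4 doses). Rats were caged singly with chow and water ad libitum. Urine and feces were collected every 24 h. Kidneys and other tissues were taken 24 h after the last dose. Uranium was measured by ICP-MS in triplicate; data are mean ± SEM.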

[3] = 24 h after last of 4 daily s.c. doses of 300 µmol kg^−1
[4] = Day 1, 300 µmol kg^−1 s.c. daily x 4
[5] = Day 2, 300 µmol kg^−1 s.c. daily x 4
[6] = Day 3, 300 µmol kg^−1 s.c. daily x 4
[7] = Day 4, 300 µmol kg^−1 s.c. daily x 4
[8] = single dose 300 µmol kg^−1 s.c.

Row | SMILES | Bile/Urine (%): bile share of U excretion ([1]; single dose 150 µmol kg^−1 SC) | Bile/Urine (%): urine share of U excretion ([1]; single dose 150 µmol kg^−1 SC) | Reduction (%) of renal uranium vs control ([1]; single dose 150 µmol kg^−1 SC) | % Administered Dose Excreted ([1]; single dose 150 µmol kg^−1 SC) | Renal Conc. ([1]; single dose 150 µmol kg^−1 SC) | Kidney U Conc. ([1]; single dose 150 µmol kg^−1 SC) | Liver U Conc. ([1]; single dose 150 µmol kg^−1 SC) | Lung U Conc. ([1]; single dose 150 µmol kg^−1 SC) | Spleen U Conc. ([1]; single dose 150 µmol kg^−1 SC) | Bone (femur) U Conc. ([1]; single dose 150 µmol kg^−1 SC) | Bile/Urine (%): bile share of U excretion ([1]; single dose 300 µmol kg^−1 PO) | Bile/Urine (%): urine share of U excretion ([1]; single dose 300 µmol kg^−1 PO) | Reduction (%) of renal uranium vs control ([1]; single dose 300 µmol kg^−1 PO) | % Administered Dose Excreted ([1]; single dose 300 µmol kg^−1 PO) | Renal Conc. ([1]; single dose 300 µmol kg^−1 PO) | Kidney U Conc. ([1]; single dose 300 µmol kg^−1 PO) | Liver U Conc. ([1]; single dose 300 µmol kg^−1 PO) | Lung U Conc. ([1]; single dose 300 µmol kg^−1 PO) | Spleen U Conc. ([1]; single dose 300 µmol kg^−1 PO) | Bone (femur) U Conc. ([1]; single dose 300 µmol kg^−1 PO) | other results
1 | C[C@]1(C(=O)O)CSC(c2ncccc2O)=N1 [DFT, (S)-4,5-dihydro-2-(3-hydroxy-2-pyridinyl)-4-methyl-4-thiazolecarboxylic acid, reference compound] | – | – | – | – | – | – | – | – | – | – | – | – | – | – | – | – | – | – | – | – | nephrotoxicity (rats; rats, 1993): severe nephrotoxicity
2 | O=C(O)CN(CCN(CC(=O)O)CC(=O)O)CCN(CC(=O)O)CC(=O)O [DTPA, Diethylenetriaminepentaacetic acid, reference compound] | 2% | 98% | 44% | 27.6% | 47 ± 9 ^b µg g^−1 | 47 ± 9 ^b µg g^−1 | 0.1 ± 0.0 ^b µg g^−1 | 0.07 ± 0.01 ^b µg g^−1 | 0.15 ± 0.05 ^b µg g^−1 | 3.1 ± 1.1 µg/g | 0% | 100% | 36% | 21.2% | 54 ± 11 ^b µg g^−1 | 54 ± 11 ^b µg g^−1 | 0.2 ± 0.0 µg/g | 0.10 ± 0.02 ^b µg g^−1 | 0.13 ± 0.03 ^b µg g^−1 | 4.3 ± 1.3 µg/g | renal share of actinide excretion ([1]; route of actinide excretion, dose and route of chelator not stated at this place): 100%; Reduction (%) of renal uranium vs control [2, 3]: 39%; Renal Conc. [2, 3]: 19 ± 2 ^c µg g^−1; Fecal U Excretion [2, 4]: 30 ± 19 µg/kg; Urine U Excretion ([2]; Day 1, 300 µmol kg^−1 s.c. daily x 4, first dose immediately post-U): 380 ± 55 µg/kg; % Administered Dose Excreted [2, 4]: 41.0%; Total U Excretion [2, 4]: 410 ± 56 µg/kg; Fecal U Excretion [2, 5]: 13 ± 9 µg/kg; Urine U Excretion [2, 5]: 43 ± 11 µg/kg; % Administered Dose Excreted [2, 5]: 5.6%; Total U Excretion [2, 5]: 56 ± 16 ^c µg kg^−1; Fecal U Excretion [2, 6]: 13 ± 5 µg/kg; Urine U Excretion [2, 6]: 29 ± 6 µg/kg; % Administered Dose Excreted [2, 6]: 4.2%; Total U Excretion [2, 6]: 42 ± 5 µg/kg; Fecal U Excretion [2, 7]: 9 ± 5 µg/kg; Urine U Excretion [2, 7]: 14 ± 3 µg/kg; % Administered Dose Excreted [2, 7]: 2.3%; Total U Excretion [2, 7]: 23 ± 3 µg/kg; administered dose of uranium excreted at the end of four days (urine + feces) ([2]; cumulative over 4 days, 300 µmol kg^−1 s.c. daily x 4): 53%
3 | COc1ccc(C2=N[C@@H](C(=O)O)CS2)c(O)c1 [compound 3, (S)-2-(2-hydroxy-4-methoxyphenyl)-4,5-dihydro-4-thiazolecarboxylic acid] | 37% | 63% | 40% | 23.8% | 51 ± 22 ^b µg g^−1 | 51 ± 22 ^b µg g^−1 | 9.0 ± 4.0 ^c µg g^−1 | 0.32 ± 0.09 ^c µg g^−1 | 0.48 ± 0.09 ^c µg g^−1 | 4.1 ± 1.6 µg/g | 85% | 15% | 73% | 26.0% | 23 ± 11 ^b µg g^−1 | 23 ± 11 ^b µg g^−1 | 2.5 ± 0.8 ^c µg g^−1 | 0.28 ± 0.10 ^c µg g^−1 | 0.29 ± 0.07 ^c µg g^−1 | 3.1 ± 1.3 µg/g | Bile/Urine (%): bile share of U excretion ([1]; single dose 300 µmol kg^−1 SC): 77%; Bile/Urine (%): urine share of U excretion ([1]; single dose 300 µmol kg^−1 SC): 23%; Reduction (%) of renal uranium vs control ([1]; single dose 300 µmol kg^−1 SC): 60%; % Administered Dose Excreted ([1]; single dose 300 µmol kg^−1 SC): 32.7%; Renal Conc. ([1]; single dose 300 µmol kg^−1 SC): 34 ± 5 ^b µg g^−1; Kidney U Conc. ([1]; single dose 300 µmol kg^−1 SC): 34 ± 5 ^b µg g^−1; Liver U Conc. ([1]; single dose 300 µmol kg^−1 SC): 6.6 ± 1.2 ^c µg g^−1; Lung U Conc. ([1]; single dose 300 µmol kg^−1 SC): 0.32 ± 0.02 ^c µg g^−1; Spleen U Conc. ([1]; single dose 300 µmol kg^−1 SC): 0.39 ± 0.07 ^c µg g^−1; Bone (femur) U Conc. ([1]; single dose 300 µmol kg^−1 SC): 3.0 ± 1.5 µg/g
4 | COc1ccc(C2=N[C@@](C)(C(=O)O)CS2)c(O)c1 [compound 7, (S)-4'-(CH3O)-DADFT] | 62% | 38% | 77% | 24.8% | 19 ± 4 ^b µg g^−1 | 19 ± 4 ^b µg g^−1 | 11.3 ± 3.2 µg/g | 0.28 ± 0.04 ^c µg g^−1 | 0.39 ± 0.08 ^c µg g^−1 | 2.9 ± 0.9 µg/g | 89% | 11% | 94% | 26.5% | 5 ± 3 ^b µg g^−1 | 5 ± 3 ^b µg g^−1 | 5.1 ± 1.7 ^c µg g^−1 | 0.30 ± 0.10 ^c µg g^−1 | 0.49 ± 0.44 µg/g | 1.7 ± 0.9 ^b µg g^−1 | Liver U Conc. ([1]; single dose 150 µmol kg^−1 SC, listed as C00017): 11.3 ± 3.2 ^c µg g^−1; Bile/Urine (%): bile share of U excretion ([1]; single dose 300 µmol kg^−1 SC): 92%; Bile/Urine (%): urine share of U excretion ([1]; single dose 300 µmol kg^−1 SC): 8%; Reduction (%) of renal uranium vs control ([1]; single dose 300 µmol kg^−1 SC): 90%; % Administered Dose Excreted ([1]; single dose 300 µmol kg^−1 SC): 33.9%; Renal Conc. ([1]; single dose 300 µmol kg^−1 SC): 8 ± 2 ^b µg g^−1; Kidney U Conc. ([1]; single dose 300 µmol kg^−1 SC): 8 ± 2 ^b µg g^−1; Liver U Conc. ([1]; single dose 300 µmol kg^−1 SC): 8.1 ± 2.4 ^c µg g^−1; Lung U Conc. ([1]; single dose 300 µmol kg^−1 SC): 0.61 ± 0.13 ^c µg g^−1; Spleen U Conc. ([1]; single dose 300 µmol kg^−1 SC): 0.67 ± 0.18 ^c µg g^−1; Bone (femur) U Conc. ([1]; single dose 300 µmol kg^−1 SC): 1.8 ± 0.6 ^b µg g^−1; reduction of bone actinide content vs control ([1]; single dose 300 µmol kg^−1 p.o.): ≥ 50%; reduction of bone actinide content vs control [1, 8]: ≥ 50%
5 | COCCOCCOCCOc1cccc(C2=N[C@@](C)(C(=O)O)CS2)c1O [compound 10, (S)-4,5-dihydro-2-[2-hydroxy-3-(3,6,9-trioxadecyloxy)phenyl]-4-methyl-4-thiazolecarboxylic acid] | 55% | 45% | 61% | 31.6% | 33 ± 8 ^b µg g^−1 | 33 ± 8 ^b µg g^−1 | 1.2 ± 0.6 ^c µg g^−1 | 0.09 ± 0.02 ^b µg g^−1 | 0.21 ± 0.01 ^c µg g^−1 | 3.4 ± 0.1 µg/g | – | – | 62% | 25.7% | 32 ± 20 ^b µg g^−1 | 32 ± 20 ^b µg g^−1 | 0.7 ± 0.4 ^c µg g^−1 | 0.13 ± 0.04 µg/g | 0.16 ± 0.05 µg/g | 3.1 ± 1.1 µg/g | Bile/Urine (%): bile share of U excretion ([1]; single dose 300 µmol kg^−1 SC): 79%; Bile/Urine (%): urine share of U excretion ([1]; single dose 300 µmol kg^−1 SC): 21%; Reduction (%) of renal uranium vs control ([1]; single dose 300 µmol kg^−1 SC): 85%; % Administered Dose Excreted ([1]; single dose 300 µmol kg^−1 SC): 31.4%; Renal Conc. ([1]; single dose 300 µmol kg^−1 SC): 13 ± 6 ^b µg g^−1; Kidney U Conc. ([1]; single dose 300 µmol kg^−1 SC): 13 ± 6 ^b µg g^−1; Liver U Conc. ([1]; single dose 300 µmol kg^−1 SC): 0.8 ± 0.2 ^c µg g^−1; Lung U Conc. ([1]; single dose 300 µmol kg^−1 SC): 0.08 ± 0.02 ^b µg g^−1; Spleen U Conc. ([1]; single dose 300 µmol kg^−1 SC): 0.18 ± 0.03 µg/g; Bone (femur) U Conc. ([1]; single dose 300 µmol kg^−1 SC): 2.3 ± 0.6 ^b µg g^−1; reduction of bone actinide content vs control [1, 8]: 36%; nephrotoxicity (rats; 2008): did not present with any nephrotoxicity
